Values after ≈ are worked out from the molar mass of the structure shown.
Key:
[1] = Antioxidant activity assessed as SOD-like activity by WST1 assay; assay type: functional
How it was run: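 SOD Assay Kit-WST in 96-well plates. Compound in DMSO was mixed with WST working solution, and the reaction was started with xanthine oxidase. After 20 min at 37 °C, absorbance was read at 450 nm. Inhibition % was corrected with three blanks (DMSO, no enzyme, DMSO plus buffer). Four concentrations were tested, and IC50 was taken from the inhibition-concentration plot.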

[2] = tested on: Radical scavenging activity; assay: Antioxidant activity assessed as DPPH radical scavenging activity; assay type: functional
How it was run: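 Each well held 10 µl compound in DMSO plus 190 µl of 0.1 mM DPPH in ethanol. After 20 min at rt, absorbance was read at 540 nm. Effective rate % was computed, each compound was tested at 4 concentrations, and EC50 was derived from a plot of effective rate % against concentration.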

[3] = tested on: Human immunodeficiency virus 1; assay: Antiviral activity against HIV1 3B infected in human MT4 cells after 5 days; assay type: functional
How it was run: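 MT-4 cells were infected 1 h with HIV-1 (HTLV-IIIB) at TCID50 0.001/cell, resuspended at 1 × 10⁵ cells/ml in RPMI-1640, and cultured 5 days with graded compound concentrations. Infected and uninfected controls had no compound. On day 5, the concentration fully preventing the virus-induced cytopathic effect was read by optical microscopy.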

[4] = tested on: MT4; assay: Cytotoxicity against human MT4 cells after 5 days; assay type: cell-based; conditions: mt4, 120 h
How it was run: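 Over a 5-day culture in RPMI-1640 with graded compound concentrations, MT-4 cell growth was checked by optical microscopy. The cytotoxic concentration (CC) was the concentration that reduced MT-4 viability.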

## O=C(/C=C/c1ccc(O)c(O)c1)O[C@@H]1C[C@](O)(C(=O)O)C[C@@H](OC(=O)/C=C/c2ccc(O)c(O)c2)[C@H]1O
[1]
  IC50: 2.3 µg/mL (≈ 4.45 µM)
[2]
  EC50: 16 µg/mL (≈ 31 µM)
[3]
  IC100: 12.5 µg/mL
[4]
  CC100: > 50 µg/mL

## O=C(/C=C/c1ccc(O)c(O)c1)O[C@@H]1C[C@@](O)(C(=O)O)C[C@@H](O)[C@@H]1O
[1]
  IC50: 1.5 µg/mL (≈ 4.23 µM)
[2]
  EC50: 17 µg/mL (≈ 48 µM)

## CC(=O)Oc1ccc(/C=C/C(=O)O[C@@H]2C=C[C@@]3(C[C@H]2OC(=O)/C=C/c2ccc(OC(C)=O)c(OC(C)=O)c2)OC(C)(C)OC3=O)cc1OC(C)=O
[1]
  IC50: 6.3 µg/mL (≈ 8.92 µM)
[2]
  EC50: > 50 µg/mL
[4]
  CC100: > 6.25 µg/mL

## CC1(C)OC(=O)[C@@]2(C=C[C@@H](O)[C@H](OC(=O)/C=C/c3ccc(O)c(O)c3)C2)O1
[1]
  IC50: 1.5 µg/mL (≈ 3.99 µM)
[2]
  EC50: 20 µg/mL (≈ 53.1 µM)
[3]
  IC100: 50 µg/mL
[4]
  CC100: > 100 µg/mL

## CC1(C)OC(=O)[C@@]2(C=C[C@@H](OC(=O)/C=C/c3ccc(O)c(O)c3)[C@H](O)C2)O1
[1]
  IC50: 1.3 µg/mL (≈ 3.45 µM)
[2]
  EC50: 18 µg/mL (≈ 47.8 µM)
[3]
  IC100: 50 µg/mL
[4]
  CC100: > 100 µg/mL

## CC[C@H]1OC(=O)[C@]2(C[C@@H](O)[C@H](O)[C@H](OC(=O)/C=C/c3ccc(O)c(O)c3)C2)O1
[1]
  IC50: 1.1 µg/mL (≈ 2.79 µM)
[2]
  EC50: 20 µg/mL (≈ 50.7 µM)
[4]
  CC100: > 12.5 µg/mL

## CC[C@@H]1OC(=O)[C@]2(C[C@@H](O)[C@H](O)[C@H](OC(=O)/C=C/c3ccc(O)c(O)c3)C2)O1
[1]
  IC50: 1 µg/mL (≈ 2.54 µM)
[2]
  EC50: 19 µg/mL (≈ 48.2 µM)
[4]
  CC100: > 12.5 µg/mL

## CC1(C)OC(=O)[C@]2(C[C@@H](O)[C@H](O)[C@H](OC(=O)/C=C/c3ccc(O)c(O)c3)C2)O1
[1]
  IC50: 1.6 µg/mL (≈ 4.06 µM)
[2]
  EC50: 8 µg/mL (≈ 20.3 µM)
[3]
  IC100: 25 µg/mL
[4]
  CC100: > 50 µg/mL

## COC(=O)[C@@]1(O)C[C@@H](O)[C@H](O)[C@H](OC(=O)/C=C/c2ccc(O)c(O)c2)C1
[1]
  IC50: 1.4 µg/mL (≈ 3.8 µM)
[2]
  EC50: 20 µg/mL (≈ 54.3 µM)
[4]
  CC100: > 25 µg/mL

## CC(=O)Oc1ccc(/C=C/C(=O)O[C@@H]2C[C@]3(C=C[C@H]2O)OC(C)(C)OC3=O)cc1OC(C)=O
[1]
  IC50: 1.8 µg/mL (≈ 3.91 µM)
[2]
  EC50: > 50 µg/mL
[3]
  IC100: 50 µg/mL
[4]
  CC100: > 100 µg/mL

## CC(=O)Oc1ccc(/C=C/C(=O)O[C@@H]2C=C[C@@]3(C[C@H]2O)OC(C)(C)OC3=O)cc1OC(C)=O
[1]
  IC50: 2.9 µg/mL (≈ 6.3 µM)
[2]
  EC50: > 50 µg/mL

## O=C(/C=C/c1ccc(O)c(O)c1)O[C@@H]1C=C[C@@](O)(C(=O)O)C[C@H]1OC(=O)/C=C/c1ccc(O)c(O)c1
[1]
  IC50: 1.9 µg/mL (≈ 3.81 µM)
[2]
  EC50: 11 µg/mL (≈ 22.1 µM)
[3]
  IC100: 6.25 µg/mL
[4]
  CC100: > 25 µg/mL

## CC1(C)OC(=O)[C@@]2(C=C[C@@H](O)[C@H](O)C2)O1
[1]
  IC50: > 100 µg/mL
[2]
  EC50: > 50 µg/mL
[4]
  CC100: > 100 µg/mL

## CC1(C)OC(=O)[C@@]2(C=C[C@@H](OC(=O)/C=C/c3ccc(O)c(O)c3)[C@H](OC(=O)/C=C/c3ccc(O)c(O)c3)C2)O1
[1]
  IC50: 2 µg/mL (≈ 3.71 µM)
[2]
  EC50: 20 µg/mL (≈ 37.1 µM)
[4]
  CC100: > 25 µg/mL

## O=C(/C=C/c1ccc(O)c(O)c1)O[C@@H]1C[C@](O)(C(=O)O)C=C[C@H]1O
[1]
  IC50: 0.5 µg/mL (≈ 1.49 µM)
[2]
  EC50: 16 µg/mL (≈ 47.6 µM)
[4]
  CC100: > 25 µg/mL

## CCC1(CC)OC(=O)[C@]2(C[C@@H](O)[C@H](O)[C@H](OC(=O)/C=C/c3ccc(O)c(O)c3)C2)O1
[1]
  IC50: 2 µg/mL (≈ 4.73 µM)
[2]
  EC50: 29 µg/mL (≈ 68.7 µM)
[4]
  CC100: > 25 µg/mL

## CCCCC1(CCCC)OC(=O)[C@]2(C[C@@H](O)[C@H](O)[C@H](OC(=O)/C=C/c3ccc(O)c(O)c3)C2)O1
[1]
  IC50: 2 µg/mL (≈ 4.18 µM)
[2]
  EC50: 22 µg/mL (≈ 46 µM)
[4]
  CC100: > 25 µg/mL

## CCCCCC1(CCCCC)OC(=O)[C@]2(C[C@@H](O)[C@H](O)[C@H](OC(=O)/C=C/c3ccc(O)c(O)c3)C2)O1
[1]
  IC50: 2.9 µg/mL (≈ 5.72 µM)
[2]
  EC50: 28 µg/mL (≈ 55.3 µM)
[4]
  CC100: > 12.5 µg/mL

## CCCC1(CCC)OC(=O)[C@]2(C[C@@H](O)[C@H](O)[C@H](OC(=O)/C=C/c3ccc(O)c(O)c3)C2)O1
[1]
  IC50: 2 µg/mL (≈ 4.44 µM)
[2]
  EC50: 30 µg/mL (≈ 66.6 µM)
[4]
  CC100: > 25 µg/mL

## CC1(C)O[C@H]2C=C[C@@]3(C[C@H]2O1)OC(C)(C)OC3=O
[1]
  IC50: 90 µg/mL (≈ 354 µM)
[2]
  EC50: > 50 µg/mL
[4]
  CC100: > 100 µg/mL

## O=C(/C=C/c1ccc(O)c(O)c1)O[C@@H]1C=C[C@@](O)(C(=O)O)C[C@H]1O
[1]
  IC50: 0.7 µg/mL (≈ 2.08 µM)
[2]
  EC50: 15 µg/mL (≈ 44.6 µM)
[4]
  CC100: > 25 µg/mL

## CC1(C)O[C@H]2[C@H](O)C[C@@]3(C[C@H]2O1)OC(C)(C)OC3=O [QUINIC ACID BISACETONIDE]
[1]
  IC50: > 100 µg/mL
[2]
  EC50: > 50 µg/mL
[4]
  CC100: > 100 µg/mL

— ChEMBL document CHEMBL1157714, “Synthesis, anti-HIV and anti-oxidant activities of caffeoyl 5,6-anhydroquinic acid derivatives” (Bioorg Med Chem, 2010)
